Screens (PubChem)
CHRM5 agonist: human M5 muscarinic receptor agonists, primary screen, CHO-K1 cells, Fluo-8 calcium fluorescence; Muscarinic acetylcholine receptor M5 (Homo sapiens), P08912; CHO-K1 hM5 cells; 0% DMSO wells, 100% maximal acetylcholine response; activation, % at 3 µM; 360,000 tested, 0.19% active; AID 624037, 2012;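 active means activation above the run's mean over test compounds plus 3 SD, cut at about 23% in these data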;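 further: signal is peak over basal fluorescence ratio across the kinetic read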
Target sequence (P08912 whole entry, looked up): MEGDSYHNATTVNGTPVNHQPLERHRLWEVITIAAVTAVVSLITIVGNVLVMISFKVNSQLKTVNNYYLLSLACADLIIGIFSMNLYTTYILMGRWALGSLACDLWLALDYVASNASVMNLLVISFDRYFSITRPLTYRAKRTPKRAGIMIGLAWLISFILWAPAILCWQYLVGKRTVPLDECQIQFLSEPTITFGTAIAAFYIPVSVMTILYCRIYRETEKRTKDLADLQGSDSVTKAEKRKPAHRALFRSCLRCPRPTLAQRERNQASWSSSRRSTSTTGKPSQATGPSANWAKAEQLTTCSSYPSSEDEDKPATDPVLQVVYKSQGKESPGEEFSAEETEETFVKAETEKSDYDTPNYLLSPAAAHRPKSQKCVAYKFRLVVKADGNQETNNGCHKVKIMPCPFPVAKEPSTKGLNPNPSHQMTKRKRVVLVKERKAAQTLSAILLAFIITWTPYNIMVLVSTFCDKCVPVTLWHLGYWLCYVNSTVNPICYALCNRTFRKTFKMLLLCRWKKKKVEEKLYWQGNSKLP
M4 PAM: human M4 muscarinic receptor positive allosteric modulators, primary screen, CHO-K1 cells, Fluo-8 calcium fluorescence. Muscarinic acetylcholine receptor M4 (Homo sapiens), P08173. CHO-K1 hM4/Gqi5, ACh EC20; 0% = ACh EC20, 100% = maximal ACh. activation, % at 3 µM. 360,000 tested, 0.4% active;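 active means activation above its plate's cutoff, the mean activation of sample wells plus 3 SD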
CHRM5 PAM: human M5 muscarinic receptor positive allosteric modulators, primary screen, CHO-K1 cells, Fluo-8 calcium fluorescence; 360,000 tested, 0.3% active; activation, % at 3 µM; CHO-K1 hM5, ACh EC20 PAM; 0% = ACh EC20, 100% = ACh EC100; Muscarinic acetylcholine receptor M5 (Homo sapiens), P08912;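 active means activation above the run cutoff, the mean activation of all test compounds plus 3 SD, cut at about 18% in these data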
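system = human M5 receptor in CHO-K1 cells | compound = one concentration, 3 µM final (nominal) | schedule = Post-acetylcholine fluorescence recording 140 s | signal = Fluo-8 calcium dye fluorescence, kinetic read | benchmarks = low control EC20 acetylcholine (0%), high control EC100 acetylcholine (100%) | repeats = singlicate, one well per test compound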
M5 antag: human M5 muscarinic receptor antagonists, primary screen, CHO cells, Fluo-8 calcium fluorescence; inhibition, % at 3 µM; 360,000 tested, 0.59% active; CHO-hM5 cells, ACh EC80;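 active means inhibition above a per-plate cutoff, the mean of that plate's test compounds plus 3 SD, cut at about 27% in these data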;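 further: 0% = acetylcholine EC80 with DMSO and 100% = DMSO without agonist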
CHRM4 antagonist: human M4 muscarinic receptor antagonists, primary screen, CHO cells, Fluo-8 calcium fluorescence. Muscarinic acetylcholine receptor M4 (Homo sapiens), P08173. CHO-hM4 cells, ACh EC80. inhibition, % at 3 µM. 360,000 tested, 0.73% active;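 active means inhibition above its plate's cutoff, the mean inhibition of sample wells plus 3 SD, cut at about 27% in these data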;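 further: 0% = acetylcholine EC80 with DMSO and 100% = DMSO without agonist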
M4 ag: human M4 muscarinic receptor agonists, primary screen, CHO-K1 cells, Fluo-8 calcium fluorescence | Muscarinic acetylcholine receptor M4 (Homo sapiens), P08173 | CHO-K1 hM4/Gqi5; vehicle 0%, full acetylcholine response 100% | activation, % at 3 µM | 360,000 tested, 0.14% active | AID 624127, 2012;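 active means activation above the run mean over all test wells plus 3 SD, cut at about 32% in these data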;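 further: peak over basal fluorescence ratio per well then scaled between controls; 0% = DMSO wells and 100% = acetylcholine at EC100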
The depositor's hits bear a star. An excerpt weighted towards active compounds, which were near 1.8% of everything screened.

SMILES	CHRM5 agonist	M4 PAM	CHRM5 PAM	M5 antag	CHRM4 antagonist	M4 ag
OC(c1ccccc1)(C1CCCCC1)C(CN1CCOCC1)c1ccccc1 (stereo unspecified)	-6	5	3	-6	-14	2
Cc1ccsc1/C=N/NC(=O)c1nnn(-c2nonc2N)c1-c1ccc2c(c1)OCO2	7	9	6	-6	3	4
CC(C)n1cc(/C(N)=N/O)c(=O)n(Cc2ccccc2)c1=O	4	13*	39*	16	22	6
CCN(C(=O)CCS(=O)(=O)c1cc2c(cc1Cl)NC(=O)CO2)c1ccccc1	5	2	-6	-2	-6	3
CC1(C)Cc2c(sc(NC(=O)c3ccc(C(=O)c4ccccc4)cc3)c2C(N)=O)C(C)(C)N1	-6	0	-8	32*	10	16
Cc1ccc(NC(=O)c2ccccc2NS(=O)(=O)c2ccc(Cl)s2)cc1S(=O)(=O)N1CCOCC1	5	-10	-20	32*	13	14
CCCCCCn1c(=O)[nH]c2nc3cc(N)c(C)cc3nc2c1=O	104*	-14	-24	37*	26	37*
Cc1sc2ncnc(N/N=C/c3ccc(O)cc3)c2c1C	2	19	-2	-4	-1	3
O=Cc1ccc(-c2ccccc2C(=O)O)o1	0	1	-5	11	2	1
CCc1nc2c(OCc3cccc(Cl)c3)cccn2c1N(C)C(=O)c1ccco1	-3	-1	-4	4	-2	-2
CC(=O)Nc1ccc(Nc2c3c4c(cccc4n(C)c2=O)C(=O)c2ccccc2-3)cc1	2	-9	-8	3	5	8
O=C(CN1C(=O)COc2ccccc21)NCCN1CCC(Cc2ccccc2)CC1	-5	-30	-16	10	28*	15
CC1CCCCC1NC(=O)CN1C(=O)c2ccccc2S1(=O)=O (stereo unspecified)	-2	-3	-4	11	8	1
COC(=O)C1=CN(Cc2cccs2)C=C(C(=O)OC)C1c1ccc(OC)cc1OC	-4	1	-15	27*	-3	-1
N#Cc1nc(-c2ccc(F)cc2)oc1N1CCN(C(=O)c2ccco2)CC1	-3	-2	-9	13	-12	1
O=C(Nc1nccs1)Oc1ccccc1	-3	28*	-1	-2	-14	1
O=C(COC(=O)Cc1ccc(Cl)cc1)Nc1c(F)cccc1F	0	4	-3	7	-7	2
CCN1CCN(C(=O)/C=C/c2ccc(OC)cc2)CC1	-4	12*	-1	5	-24	1
Cc1cc2cc(CNC(=O)c3ccc(S(=O)(=O)N4CCOCC4)cc3)ccc2n1C	-2	-16	-7	2	39*	2
Cc1n[nH]c(=O)n(N=Cc2cccs2)c1=O	2	-3	1	9	0	1
COc1cc2c(cc1Cl)/C(=C\CCN(C)C)c1ccccc1S2	-4	-35	-18	25	33*	8
O=C1NC[C@H](c2ccccc2)OC(=O)[C@H](Cc2ccc(F)cc2)CC/C=C/C[C@H]1CC(=O)N(CCO)Cc1ccccc1	2	-2	-28	22	27*	18
Cc1nnsc1SCCNC(=O)Nc1ccc(Cl)cc1	4	-3	-22	32*	9	14
COc1cccc(NC(=O)c2cnc(NS(=O)(=O)c3ccccc3)nc2)c1	2	-6	1	-1	-6	1
